# Laboratory results reported in ChEMBL document CHEMBL1156797, “Synthesis and antiplasmodial activity of new indolone N-oxide derivatives” (J Med Chem, 2010).
# How the values were obtained:
# Plasmodium falciparum [1] = test: Resistance index, ratio of IC50 for chloroquine-resistant Plasmodium falciparum FcB1 to IC50 for drug-sensitive Plasmodium falciparum 3D7; format: functional
# Plasmodium falciparum [2] = test: Antimalarial activity against chloroquine-resistant Plasmodium falciparum FcB1 assessed as [3H]hypoxanthine incorporation after 48 hrs by beta-counter; format: functional, organism-based; settings: FcB1/Columbia
# Method in brief: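 Primary assay (Toulouse) on FcB1 cultured in RPMI with 25 mM HEPES and 10% human serum, O RBCs. Serial dilutions in triplicate, 2% parasitaemia, 2% haematocrit, 48 h at 37 °C, 5% CO2. [3H]-hypoxanthine added at 24 h, freeze-thaw harvest, β-counting. IC50 by linear regression on the linear segment of the semilog inhibition curve. Three independent repeats.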
# [3] = Cytotoxicity against human MCF7 cells after 48 hrs by MTT assay; format: cell-based
# [4] = Selectivity index, ratio of CC50 for human MCF7 cells to IC50 for chloroquine-resistant Plasmodium falciparum FcB1; format: functional
# Method in brief: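 XTT 0.5 mg/mL added for 180 min, formazan read at 450 nm, value taken from dose–response curves, two experiments in triplicate. This CC50 is divided by the FcB1 IC50 to give the index.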
# Plasmodium falciparum [5] = test: Antimalarial activity against drug-sensitive Plasmodium falciparum 3D7 assessed as [3H]hypoxanthine incorporation by scintillation counting; format: functional, organism-based
# Plasmodium falciparum [6] = test: Antimalarial activity against Plasmodium falciparum K1 assessed as [3H]hypoxanthine incorporation by scintillation counting; format: functional, organism-based
# [7] = Cytotoxicity against human KB cells after 72 hrs by alamar blue assay; format: cell-based
# Method in brief: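 KB cells were seeded at 4×10^4 cells/mL in RPMI 1640 with 10% heat-inactivated FCS and left 24 h at 37 °C, 5% CO2. A dilution series was added in triplicate for 72 h, then AlamarBlue for 2–4 h. Fluorescence was read at ex 530/em 585 nm, with podophyllotoxin as positive control and values from curve fitting.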
# [8] = Selectivity index, ratio of CC50 for human KB cells to IC50 for drug-sensitive Plasmodium falciparum 3D7; format: functional
# Method in brief: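 The 3D7 value came from [3H]hypoxanthine incorporation: synchronized culture at 0.5% parasitaemia, 2.5% hematocrit, Albumax-supplemented medium, 2-fold dilutions from 100 to 0.05 μM in triplicate, label added at 24 h and harvested at 48 h.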
# Plasmodium falciparum [9] = test: Resistance index, ratio of IC50 for chloroquine-resistant Plasmodium falciparum K1 to IC50 for drug-sensitive Plasmodium falciparum 3D7; format: functional
# Plasmodium berghei [10] = test: Antimalarial activity against Plasmodium berghei ANKA infected Swiss mice (Mus musculus) assessed as reduction in parasitemia at 30 mg/kg, perorally after 3 days measured on day 4; format: functional; set-up: scale not given: the % may be the effect or the level left; settings: route oral
# Method in brief: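 Male Swiss outbred CD-1 mice (20 g) were infected iv with 2×10^6 P. berghei ANKA-infected red cells and put in groups of five per dose. Dosing was by oral gavage in suspending vehicle (0.5% Na carboxymethylcellulose, 0.5% benzyl alcohol, 0.4% Tween 80, 0.9% NaCl), starting 3 h postinfection, then once daily on days 1–3. Day-4 Giemsa films; % inhibition against untreated mean parasitaemia.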
# Plasmodium berghei [11] = test: Antimalarial activity against Plasmodium berghei ANKA infected Swiss mice (Mus musculus) assessed as reduction in parasitemia at 30 mg/kg, intraperitoneally after 3 days measured on day 4; format: functional; set-up: scale not given: the % may be the effect or the level left; settings: route intraperitoneal
# Method in brief: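 P. berghei ANKA in male Swiss outbred CD-1 mice (20 g), kept specific pathogen-free. Infection was iv with 2×10^6 infected red cells on day 0, then mice were randomized into groups of five per dose. Compound was given ip in 0.05% Tween 80. Parasitaemia was read from Giemsa-stained blood films on day 4 and expressed as % inhibition from group arithmetic mean parasitaemia versus the untreated group.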
# [12] = Metabolic stability in CD1 mouse liver microsomes assessed as half life; format: ADME, Microsome
# [13] = Inhibition of beta-hematin formation assessed as biocrystallization by UV-visible assay; format: functional
# Mus musculus = test: Toxicity in Swiss mouse at 140 mg/kg, ip; format: organism-based; set-up: dose 140 mg/kg, route intraperitoneal; settings: in vivo
# Plasmodium berghei [14] = test: Antimalarial activity against Plasmodium berghei NK65 infected Swiss mice (Mus musculus) assessed as reduction in parasitemia treated intraperitoneally for 3 days measured on day 4; settings: NK65, ip
# Plasmodium berghei [15] = test: Antimalarial activity against Plasmodium berghei NK65 infected Swiss mice (Mus musculus) assessed as reduction in parasitemia at 48 mg/kg, intraperitoneally after 3 days measured on day 4; set-up: scale not given: the % may be the effect or the level left; settings: route intraperitoneal
# Plasmodium berghei [16] = test: Antimalarial activity against Plasmodium berghei NK65 infected Swiss mice (Mus musculus) assessed as reduction in parasitemia at 10 mg/kg, intraperitoneally after 3 days measured on day 4; set-up: scale not given: the % may be the effect or the level left; settings: route intraperitoneal
Structure (SMILES),Ratio IC50 (Plasmodium falciparum [1]),IC50 (Plasmodium falciparum [2]),CC50 at 48 h [3],Ratio CC50/IC50 [4],IC50 (Plasmodium falciparum [5]),IC50 (Plasmodium falciparum [6]),CC50 at 72 h [7],Ratio CC50/IC50 [8],Ratio IC50 (Plasmodium falciparum [9]),Activity (Plasmodium berghei [10]),Activity (Plasmodium berghei [11]),half-life [12],IC50 [13],Activity (Mus musculus),ED50 (Plasmodium berghei [14]),Activity (Plasmodium berghei [15]),Activity (Plasmodium berghei [16])
COc1ccc2c(c1)C(=O)C(c1ccc(OC(C)C)cc1)=[N+]2[O-],0.5,17 nM,> 32100 nM,> 1890,32 nM,81.3 nM,321000 nM,10031,2.5,25.1%,30.4%,6 min,–,–,–,–,–
O=C1C(c2ccccc2)=[N+]([O-])c2ccccc21,–,889 nM,19500 nM,22,–,–,–,–,–,–,–,–,Not Active,–,–,–,–
COc1ccc2c(c1)C(=O)C(c1ccc(N(C)C)cc1)=[N+]2[O-],2.9,< 3 nM,43900 nM,> 14600,1.7 nM,–,338000 nM,198823,–,20.9%,15.3%,6 min,–,–,–,–,–
CCOc1ccc(C2=[N+]([O-])c3cc4c(cc3C2=O)OCO4)cc1,–,156 nM,51900 nM,332,–,–,–,–,–,–,–,–,Not Active,–,–,–,–
O=C1C(c2ccc(Cl)cc2)=[N+]([O-])c2cc3c(cc21)OCO3,1.3,75 nM,15900 nM,212,58 nM,88 nM,27000 nM,450,1.5,14.5%,62.1%,< 1 min,–,Non-toxic,16 mg/kg,81%,–
COc1ccc(C2=[N+]([O-])c3ccccc3C2=O)cc1,1.9,195 nM,> 39500 nM,>202,101 nM,124 nM,457000 nM,4525,1.2,32.4%,40.5%,16 min,–,–,–,–,–
CCN(CC)CCCC(C)Nc1ccnc2cc(Cl)ccc12 (stereo unspecified) [CHLOROQUINE],–,–,19400 nM,–,–,–,44000 nM,–,–,–,–,–,–,–,3 mg/kg,–,100%
